According to ChEMBL document CHEMBL1145787, “Synthesis and structure-activity relationship of N-substituted 4-arylsulfonylpiperidine-4-hydroxamic acids as novel, orally active matrix metalloproteinase inhibitors for the treatment of osteoarthritis” (J Med Chem, 2003):

Assays:
[1] = Volume of distribution at steady state of compound was determined in rabbit at 5 mg/kg intravenously admn.; format: ADME, organism-based, Oryctolagus cuniculus; set-up: dose 5 mg/kg, route intravenous; conditions: in vivo, iv, read-out: Vdss
How it was run: (§1)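 Single iv dose of 5 mg/kg in Sprague–Dawley rats, New Zealand rabbits, Beagle dogs and Cynomolgus monkeys. Mean plasma pharmacokinetics: C0 is the concentration at T=0, Vdss the volume of distribution at steady state, and CLT the total clearance.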

[2] = In vivo inhibitory activity against Matrix metalloprotease enzyme by dialysis implant assay, value is relative to activity of CGS-27023 (48+/-3) at 25 mg/kg. po; format: functional
[3] = Apparent elimination half life of compound was determined in monkey at 25 mg/kg orally; format: ADME, organism-based; set-up: dose 25 mg/kg, route oral; conditions: simiiformes, in vivo, po
How it was run: (§2)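 Single-dose PK in Sprague–Dawley rats, New Zealand rabbits, Beagle dogs and cynomolgus monkeys. Dosing was 25 mg/kg oral or 5 mg/kg iv. Plasma concentration–time profiles gave the apparent elimination half-life (T1/2) and the area under the concentration–time curve (AUC). Parameters are reported as means.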

Stromelysin-1 = Stromelysin-1 (Homo sapiens, UniProt P08254); experiment: Inhibition of Matrix metalloprotease-3
How it was run: (§3)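 Each inhibitor concentration was tested in triplicate. IC50 came from a four-parameter logistic fit of data within a single experiment and is reported as the mean of the triplicate values.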

[4] = Area under concentration-time curve of compound was determined in dog at 25 mg/kg orally; format: ADME, organism-based, Canis lupus familiaris; set-up: dose 25 mg/kg, route oral; conditions: in vivo, po; how it was run: as §2
[5] = Apparent elimination half life of compound was determined in monkey at 5 mg/kg intravenously admn.; format: ADME, organism-based; set-up: dose 5 mg/kg, route intravenous; conditions: simiiformes, in vivo, iv; how it was run: as §2
[6] = target: 72 kDa type IV collagenase (Homo sapiens, UniProt P08253); experiment: Inhibition of Matrix metalloprotease-2; how it was run: as §3
[7] = Apparent elimination half life of compound was determined in rabbit at 5 mg/kg intravenously admn.; format: ADME, organism-based, Oryctolagus cuniculus; set-up: dose 5 mg/kg, route intravenous; conditions: in vivo, iv; how it was run: as §2
[8] = Volume of distribution at steady state of compound was determined in monkey at 5 mg/kg intravenously admn.; format: ADME, organism-based; set-up: dose 5 mg/kg, route intravenous; conditions: simiiformes, in vivo, iv, read-out: Vdss; how it was run: as §1
[9] = Time of peak concentration of compound was determined in rabbit at 25 mg/kg orally; format: ADME, organism-based, Oryctolagus cuniculus; set-up: dose 25 mg/kg, route oral; conditions: in vivo, po
How it was run: (§4)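 Single oral dose of 25 mg/kg in Sprague–Dawley rats, New Zealand rabbits, Beagle dogs and Cynomolgus monkeys. Mean plasma pharmacokinetics; Cmax is the maximum plasma concentration and Tmax is the time of peak concentration.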

[10] = Area under concentration-time curve of compound was determined in rat at 5 mg/kg intravenously admn.; format: ADME, organism-based; set-up: dose 5 mg/kg, route intravenous; conditions: in vivo, iv, read-out: AUC 0; how it was run: as §2
Oryctolagus cuniculus = experiment: Effect of compound on cartilage in surgically induced osteoarthritis (OA) model in rabbit at 15 mg/kg, value are relative to activity of RS-130830 (7.9+/-1.5) at 25 mg/kg; format: ADME, organism-based, Cartilage tissue; conditions: in vivo
How it was run: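 Rabbits had anterior cruciate ligament transection plus meniscectomy in one knee, with sham surgery on the contralateral knee. From day 10 after surgery, groups of 12 were dosed once daily by oral gavage with vehicle, test compound or the RS-130830 reference for 4 weeks. Knee joints were then collected and scored for gross pathological changes by blinded investigators.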

[11] = Total clearance of compound was determined in rabbit at 5 mg/kg intravenously admn.; format: ADME, organism-based, Oryctolagus cuniculus; set-up: dose 5 mg/kg, route intravenous; conditions: in vivo, iv, read-out: CLT; how it was run: as §1
Collagenase 3 = Collagenase 3 (Homo sapiens, UniProt P45452)
[12] = Area under concentration-time curve of compound was determined in rabbit at 5 mg/kg intravenously admn.; format: ADME, organism-based, Oryctolagus cuniculus; set-up: dose 5 mg/kg, route intravenous; conditions: in vivo, iv, read-out: AUC 0; how it was run: as §2
[13] = Peak concentration of compound at Time = 0 was determined in dog at 5 mg/kg intravenously admn.; format: ADME, organism-based, Canis lupus familiaris; set-up: dose 5 mg/kg, route intravenous; conditions: in vivo, iv; how it was run: as §1
[14] = Peak concentration of compound at Time = 0 was determined in monkey at 5 mg/kg intravenously admn.; format: ADME, organism-based; set-up: dose 5 mg/kg, route intravenous; conditions: simiiformes, in vivo, iv; how it was run: as §1
[15] = Total clearance of compound was determined in monkey at 5 mg/kg intravenously admn.; format: ADME, organism-based; set-up: dose 5 mg/kg, route intravenous; conditions: simiiformes, in vivo, iv, read-out: CLT; how it was run: as §1
[16] = Oral bioavailability of compound was determined in rat at 25 mg/kg orally; format: ADME, organism-based; conditions: in vivo, read-out: Bioavailabiility
[17] = Maximum plasma concentration of compound was determined in rat at 25 mg/kg orally; format: ADME, organism-based; set-up: dose 25 mg/kg, route oral; conditions: po; how it was run: as §4
[18] = Peak concentration of compound at Time = 0 was determined in rat at 5 mg/kg intravenously admn.; format: ADME, organism-based; set-up: dose 5 mg/kg, route intravenous; conditions: in vivo, iv; how it was run: as §1
[19] = In vivo inhibition of Matrix metalloprotease enzyme by Sponge-wrapped cartilage assay, compared to activity of RS-130830 (inactive) at 5 mg/kg. po. qd; format: functional
[20] = Oral bioavailability of compound was determined in monkey at 25 mg/kg orally; format: ADME, organism-based; conditions: simiiformes, in vivo, read-out: Bioavailabiility
[21] = Area under concentration-time curve of compound was determined in rat at 25 mg/kg orally; format: ADME, organism-based; set-up: dose 25 mg/kg, route oral; conditions: in vivo, po; how it was run: as §2
[22] = Maximum plasma concentration of compound was determined in rabbit at 25 mg/kg orally; format: ADME, organism-based, Oryctolagus cuniculus; set-up: dose 25 mg/kg, route oral; conditions: po; how it was run: as §4
[23] = Maximum plasma concentration of compound was determined in monkey at 25 mg/kg orally; format: ADME, organism-based; set-up: dose 25 mg/kg, route oral; conditions: simiiformes, po; how it was run: as §4

Sequence of Stromelysin-1 (P08254 whole entry): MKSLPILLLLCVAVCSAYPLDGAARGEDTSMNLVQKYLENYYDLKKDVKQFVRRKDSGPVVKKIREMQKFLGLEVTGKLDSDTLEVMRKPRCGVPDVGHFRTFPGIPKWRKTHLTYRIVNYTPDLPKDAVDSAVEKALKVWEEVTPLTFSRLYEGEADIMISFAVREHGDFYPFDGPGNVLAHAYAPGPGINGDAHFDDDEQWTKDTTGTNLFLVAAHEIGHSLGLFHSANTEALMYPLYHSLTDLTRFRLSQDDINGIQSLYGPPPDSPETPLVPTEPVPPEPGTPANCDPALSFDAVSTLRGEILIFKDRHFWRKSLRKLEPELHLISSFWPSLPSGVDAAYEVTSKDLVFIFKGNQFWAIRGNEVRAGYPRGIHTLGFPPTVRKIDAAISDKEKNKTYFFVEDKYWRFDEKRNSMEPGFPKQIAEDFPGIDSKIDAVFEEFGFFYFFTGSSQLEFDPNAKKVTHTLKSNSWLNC
Sequence of 72 kDa type IV collagenase (P08253 whole entry): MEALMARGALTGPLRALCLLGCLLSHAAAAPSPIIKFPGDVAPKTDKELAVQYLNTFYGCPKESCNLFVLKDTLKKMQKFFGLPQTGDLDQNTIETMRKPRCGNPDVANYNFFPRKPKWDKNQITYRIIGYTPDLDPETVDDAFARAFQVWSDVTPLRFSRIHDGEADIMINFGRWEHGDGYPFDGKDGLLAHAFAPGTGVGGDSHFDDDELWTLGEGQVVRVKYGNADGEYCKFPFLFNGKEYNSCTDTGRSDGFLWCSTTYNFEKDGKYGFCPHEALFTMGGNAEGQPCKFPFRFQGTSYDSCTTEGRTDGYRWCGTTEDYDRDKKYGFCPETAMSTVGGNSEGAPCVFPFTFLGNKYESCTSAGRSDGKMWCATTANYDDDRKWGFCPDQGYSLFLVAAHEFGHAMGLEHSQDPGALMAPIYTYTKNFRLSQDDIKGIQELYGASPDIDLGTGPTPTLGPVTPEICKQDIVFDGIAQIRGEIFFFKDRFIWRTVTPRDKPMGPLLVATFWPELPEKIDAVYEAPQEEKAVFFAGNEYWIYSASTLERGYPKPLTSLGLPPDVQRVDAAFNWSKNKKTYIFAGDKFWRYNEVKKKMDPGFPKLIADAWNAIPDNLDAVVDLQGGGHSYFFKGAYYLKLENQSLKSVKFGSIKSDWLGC

With `O=C(NO)C1(S(=O)(=O)c2ccc(Oc3ccc(Cl)cc3)cc2)CCN(Cc2ccccc2)CC1` the Vd [1] was 0.1 L/kg, the inhibition in vivo at 25 mg/kg [2] was 53% and the half-life [3] was 20 h. For the same compound, the IC50 (Stromelysin-1) was 55 nM, the AUC [4] was 1810 µg·h/mL and the half-life [5] was 20.7 h. It also gave an IC50 [6] of 1 nM, a half-life [7] of 11.8 h and a Vd [8] of 0.2 L/kg. The Tmax [9] was 10 h, the AUC [10] was 327 µg·h/mL and the “Average gross pathology scores+/- SE” value (Oryctolagus cuniculus) was 9.7. The clearance [11] was 0.1 mL/min/kg, the IC50 (Collagenase 3) was 1 nM and the AUC [12] was 640 µg·h/mL. For the same compound, the C0 [13] was 82 µg/mL, the C0 [14] was 162 µg/mL and the clearance [15] was 0.1 mL/min/kg. The bioavailability [16] was 55%, the Cmax [17] was 75.2 µg/mL and the C0 [18] was 329 µg/mL. It also gave an inhibition in vivo at 5 mg/kg [19] of 24%, a bioavailability [20] of 37% and an AUC [21] of 899 µg·h/mL. For the same compound, the Cmax [22] was 22.7 µg/mL and the Cmax [23] was 50.3 µg/mL.
